Screening results: PubChem, several laboratories
iPSC survival up: enhancers of human iPSC single-cell survival | hiPSC single-cell survival, ATPlite luminescence; 100% = ROCK inhibitor wells, 0% = DMSO | survival enhancement, % at 20 µM | 0.044% of 360,000 active | AID 602274; in the data active means survival enhancement above about 18%;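 further: cells exposed to compounds for 16 hours before the ATP read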
TAG inh: inhibitors of triacylglycerol accumulation. H9c2 cells, Nile Red lipid (TAG) fluorescence; cells loaded with 200 µM oleic acid. inhibition, % at 12.5 µM. 0.66% of 230,000 active. AID 651582;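 active means pattern-corrected inhibition of lipid staining of at least 50% with the nuclear-stain viability signal not falling by more than 50%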;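 further: 0% = DMSO wells and 100% = triacsin C control wells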
beta cell repl: inducers of beta-cell replication in MIN6 cells; MIN6 cells proliferation, ATPlite luminescence, 48 h; cells starved in 0.2% serum; 100% = growth in 10% serum; proliferation, % at 10 µM; 0.29% of 330,000 active;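 active means compounds whose signal lies at least 3.5 SD above the mean of all wells on their plate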;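 further: 0% = DMSO-treated cells in low-serum medium and 100% = 10% serum control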
T cruzi inh: blocks replication of Trypanosoma cruzi; T. cruzi beta-gal in NIH3T3, luminescence, 90 h; 1.4% of 300,000 active; inhibition, % (no concentration beside the values); AID 1885;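 active means mean inhibition across valid replicates above about 55%, limit read from the data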;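 further: signal also drops with host cell toxicity which is not excluded here; 0% = plate median of DMSO wells and 100% = zero luminescence signal; higher percent means less beta-gal luminescence so fewer parasites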
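Assay system: NIH/3T3 fibroblasts plus reporter T. cruzi. Amount: NIH/3T3 cells, 5,000 per well. Buffer or medium: DMEM, 2% fetal bovine serum. Doses: compound pinned at 50 nL/well, DMSO. Schedule: ≥90 h infection period, 3 h prior cell attachment. Signal: luminescent β-galactosidase signal after 60 min lysis. Read-out: parasite load inhibition, %.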
PG9 Ab binder: small molecules binding HIV-1 gp120 antibody PG9. TR-FRET gp120-PG9 antibody binding. inhibition, % at 6.7 µM. 0.43% of 360,000 active. AID 624416; in the data active means inhibition above about 8.5%
Rev-erbA mod: modulators of human Rev-erb alpha DNA binding; AID 1259318; activity, % at 10 µM; P20393; Rev-erbα–FITC-DNA binding, fluorescence polarization, 90 min; 0.79% of 370,000 active;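 active means activity above about 14%, limit read from the data; passing the limit was not always enough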;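 further: 0% = DMSO wells with 35 nM protein and 100% = DMSO wells with 750 nM protein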
Target sequence (P20393 whole entry, looked up): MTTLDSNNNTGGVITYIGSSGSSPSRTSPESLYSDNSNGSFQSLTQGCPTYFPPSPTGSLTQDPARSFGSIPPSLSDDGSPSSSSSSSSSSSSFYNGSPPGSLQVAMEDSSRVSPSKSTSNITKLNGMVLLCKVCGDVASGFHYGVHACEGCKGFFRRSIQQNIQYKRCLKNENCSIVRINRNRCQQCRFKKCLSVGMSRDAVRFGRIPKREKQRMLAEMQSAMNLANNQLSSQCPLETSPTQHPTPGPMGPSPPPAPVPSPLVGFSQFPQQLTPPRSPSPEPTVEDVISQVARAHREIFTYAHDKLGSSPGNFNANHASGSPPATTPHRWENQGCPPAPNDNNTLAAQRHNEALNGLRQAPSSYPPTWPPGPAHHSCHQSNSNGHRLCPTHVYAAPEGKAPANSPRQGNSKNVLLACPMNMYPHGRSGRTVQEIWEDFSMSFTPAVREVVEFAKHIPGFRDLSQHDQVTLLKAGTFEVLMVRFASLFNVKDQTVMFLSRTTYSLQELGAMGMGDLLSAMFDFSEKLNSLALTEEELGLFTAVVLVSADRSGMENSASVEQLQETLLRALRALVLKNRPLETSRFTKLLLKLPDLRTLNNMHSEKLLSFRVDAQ
PG9 bind confirm: confirmation of small molecules binding HIV-1 gp120 antibody PG9; shares compounds with PG9 Ab binder; TR-FRET PG9 antibody binding, biochemical; inhibition, % at 6.7 µM; 90% of 1,500 active; AID 651571; in the data active means inhibition above about 9%
PGV04 counter: binds control antibody PGV04 in PG9 binder counter-screen. shares compounds with PG9 Ab binder. TR-FRET PGV04 antibody-gp120 binding, biochemical. inhibition, % at 6.7 µM. 95% of 1,500 active; in the data active means inhibition above about 9.5%
* = called active by the depositor. Most compounds without a hit are left out; they make up all but 2.9% or so of the library.

`Cc1ccc(-n2c(SCC(N)=O)nc3c(c2=O)C2(CCCC2)Cc2ccccc2-3)cc1` gave iPSC survival up -0.4, beta cell repl 0.0, T cruzi inh 7.2, PG9 Ab binder 10.9*, Rev-erbA mod -2.5, PG9 bind confirm 23.1* and PGV04 counter 32.4*.
O=c1c2oc3ccccc3c2[nH]c(=S)n1-c1ccc(F)cc1 was read as iPSC survival up -0.2, TAG inh 4.5, beta cell repl -1.5, T cruzi inh -18.9, PG9 Ab binder 10.1*, Rev-erbA mod -6.1, PG9 bind confirm 11.9* and PGV04 counter 12.0*.
`O=C(CNC(=S)N(Cc1ccccc1)Cc1cccnc1)NCc1ccccc1` gave iPSC survival up 3.0, TAG inh -14.3, beta cell repl 0.5, T cruzi inh 53.9, PG9 Ab binder -0.4 and Rev-erbA mod -3.8.
Screening O=C(CN1CCCc2ccccc21)NCc1ccccc1Cl returned iPSC survival up 1.0, TAG inh -0.1, beta cell repl -0.9, T cruzi inh 1.1, PG9 Ab binder -1.2 and Rev-erbA mod -3.0.
`COc1ccc(S(=O)(=O)N2CCC(=O)N2)cc1` gave iPSC survival up -1.4, TAG inh -33.3, beta cell repl -0.2, T cruzi inh -23.4, PG9 Ab binder -0.4 and Rev-erbA mod 5.4.
Screening Cc1cc(N=Cc2c(O)ccc3cc(Br)ccc23)no1 returned iPSC survival up -0.6, T cruzi inh -6.5, PG9 Ab binder 9.1*, Rev-erbA mod 1.3, PG9 bind confirm 7.2 and PGV04 counter 10.4*.
`COc1ccc2c(C)cc(=S)[nH]c2c1` gave iPSC survival up -1.2, beta cell repl 1.3, T cruzi inh 28.4, PG9 Ab binder 19.1*, Rev-erbA mod -2.9, PG9 bind confirm 8.6* and PGV04 counter 9.5*.
Screening N/C(=N\S(=O)(=O)c1cc(C(F)(F)F)cc(C(F)(F)F)c1)c1ccc(Cl)cc1 returned iPSC survival up -0.6, TAG inh -24.9, beta cell repl -4.0, PG9 Ab binder -2.9 and Rev-erbA mod -1.5.
For Cc1ccc(C(=O)C2=C(O)C(=O)N(Cc3cccnc3)C2c2cccc(Oc3ccccc3)c2)o1 (stereo unspecified) the results were beta cell repl -1.4, T cruzi inh -7.4, PG9 Ab binder 48.0*, Rev-erbA mod -3.3, PG9 bind confirm 46.6* and PGV04 counter 53.5*.
`Cc1cc(C)c2c(=O)[nH]c(SCC(=O)c3ccc(C(C)C)cc3)nc2n1` gave iPSC survival up -0.3, beta cell repl -3.9, T cruzi inh 0.6, PG9 Ab binder 32.0*, Rev-erbA mod -3.6, PG9 bind confirm 59.4* and PGV04 counter 75.8*.
Screening COc1ccc(NC(=O)c2[nH]c(C)c(C(C)=O)c2C)cc1 returned iPSC survival up -0.5, TAG inh 9.9, beta cell repl -1.4, T cruzi inh -5.0, PG9 Ab binder -0.8 and Rev-erbA mod -4.1.
Screening Cc1ccc(C)c(NC(=O)C2CCCN(S(=O)(=O)c3ccc4[nH]c(=O)ccc4c3)C2)c1 (stereo unspecified) returned iPSC survival up -0.7, beta cell repl 1.8, T cruzi inh -10.3, PG9 Ab binder 15.9*, Rev-erbA mod 10.0, PG9 bind confirm 12.7* and PGV04 counter 20.6*.
`O=C(Nc1ccc(Cl)cc1)Nc1ccc2c(c1)OCO2` gave iPSC survival up -0.3, TAG inh -5.8, beta cell repl -2.3, T cruzi inh 0.8, PG9 Ab binder -2.6 and Rev-erbA mod 0.4.
`CCOc1ccc(OCC(=O)OCC(=O)NNC(=O)c2ccc([N+](=O)[O-])cc2)cc1` gave iPSC survival up 0.3, TAG inh 12.0, beta cell repl -5.4, T cruzi inh -4.5, PG9 Ab binder -2.8 and Rev-erbA mod -1.7.
NC(=O)c1nn(-c2ccccc2)nc1NC(=O)Cn1nnc(-c2ccccc2)n1 was read as iPSC survival up -0.2, beta cell repl 0.4, T cruzi inh -12.9, PG9 Ab binder 8.6*, Rev-erbA mod -2.9, PG9 bind confirm 18.4* and PGV04 counter 19.4*.
O=C(Cc1ccccc1)Nc1nnc(-c2cccs2)s1 was read as iPSC survival up -3.1, TAG inh 11.0, beta cell repl -2.1, T cruzi inh 4.5, PG9 Ab binder 12.4*, Rev-erbA mod 8.5, PG9 bind confirm 18.6* and PGV04 counter 31.1*.
COc1ccc(-c2cn3c(C)c(C(=O)Nc4cc(NC(C)=O)ccc4OC)sc3n2)cc1 was read as iPSC survival up -1.5, beta cell repl -0.8, T cruzi inh -18.0, PG9 Ab binder 12.4*, Rev-erbA mod -4.4, PG9 bind confirm 9.8* and PGV04 counter 31.5*.
Screening COc1ccc(NC(=O)NC(=O)c2cc(OCC(F)(F)F)ccc2OCC(F)(F)F)cc1 returned iPSC survival up -0.6, TAG inh 13.2, beta cell repl -0.1, T cruzi inh 22.0, PG9 Ab binder -0.6 and Rev-erbA mod -2.1.
`O=C1CSC(=S)N1/N=C/C=C/c1ccccc1` gave iPSC survival up -1.6, beta cell repl -0.4, T cruzi inh -5.4, PG9 Ab binder -3.4 and Rev-erbA mod 3.0.
`CCCOc1ccc(C2C(C(=O)c3ccc(C)o3)=C(O)C(=O)N2Cc2ccco2)cc1` (stereo unspecified) gave iPSC survival up 0.1, TAG inh 18.0, beta cell repl 0.7, T cruzi inh -15.9, PG9 Ab binder 13.7*, Rev-erbA mod -1.4, PG9 bind confirm 15.9* and PGV04 counter 20.9*.
Screening COC(=O)C1=C(C)NC(C)=C(C(=O)OC)C1C(=O)OCc1nc2cc(C(=O)OC)ccc2c(=O)[nH]1 returned iPSC survival up -0.6, TAG inh -1.0, beta cell repl -1.2, T cruzi inh -7.3, PG9 Ab binder 0.4 and Rev-erbA mod 0.6.
Cc1ccc(-n2nnc3ccccc3c2=O)cc1C was read as iPSC survival up 4.0, TAG inh -14.1, beta cell repl -2.5, T cruzi inh 11.0, PG9 Ab binder -0.6 and Rev-erbA mod -0.6.
Screening O=C1CSC(=S)N1N=Cc1c(F)cccc1Cl returned iPSC survival up 2.2, TAG inh -12.0, PG9 Ab binder -0.3 and Rev-erbA mod 2.5.
For CC1Cc2ccccc2N1C(=O)COC(=O)c1ccc(O)cc1 (stereo unspecified) the results were iPSC survival up 1.0, TAG inh 0.4, beta cell repl -1.0, T cruzi inh 2.4, PG9 Ab binder 2.6 and Rev-erbA mod 0.3.
